# The source made the active and inactive calls. No cut-off for these calls is given here.
# How the values were obtained:
# [1] = biological target: T1, MAO-B (amine oxidase [flavin-containing] B) (Homo sapiens, UniProt P27338); experiment: Inhibition of MAOB at 10 uM
# T1 sequence (P27338 whole entry): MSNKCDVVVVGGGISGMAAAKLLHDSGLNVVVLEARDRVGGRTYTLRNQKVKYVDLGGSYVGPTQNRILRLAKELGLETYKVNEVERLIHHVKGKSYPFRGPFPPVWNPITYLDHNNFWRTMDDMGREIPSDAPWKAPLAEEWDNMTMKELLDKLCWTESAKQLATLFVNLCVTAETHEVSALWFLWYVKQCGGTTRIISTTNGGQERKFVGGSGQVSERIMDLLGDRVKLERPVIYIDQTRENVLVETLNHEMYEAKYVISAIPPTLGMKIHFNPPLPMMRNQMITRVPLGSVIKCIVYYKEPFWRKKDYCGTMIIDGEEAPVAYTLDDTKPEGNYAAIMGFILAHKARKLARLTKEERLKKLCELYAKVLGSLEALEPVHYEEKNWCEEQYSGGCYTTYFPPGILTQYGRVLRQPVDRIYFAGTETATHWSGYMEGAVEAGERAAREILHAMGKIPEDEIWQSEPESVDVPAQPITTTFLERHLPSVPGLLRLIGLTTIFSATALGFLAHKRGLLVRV
# In short: (§1)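 Radioligand binding panel. Values are average percentages of inhibition of specific binding, measured against potent standard ligands for each target.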
# [2] = biological target: 5-hydroxytryptamine receptor 2A (Homo sapiens) (UniProt P28223); experiment: Inhibition of radioligand binding to 5HT2A at 10 uM
# Chain of 5-hydroxytryptamine receptor 2A (Homo sapiens) (P28223 whole entry): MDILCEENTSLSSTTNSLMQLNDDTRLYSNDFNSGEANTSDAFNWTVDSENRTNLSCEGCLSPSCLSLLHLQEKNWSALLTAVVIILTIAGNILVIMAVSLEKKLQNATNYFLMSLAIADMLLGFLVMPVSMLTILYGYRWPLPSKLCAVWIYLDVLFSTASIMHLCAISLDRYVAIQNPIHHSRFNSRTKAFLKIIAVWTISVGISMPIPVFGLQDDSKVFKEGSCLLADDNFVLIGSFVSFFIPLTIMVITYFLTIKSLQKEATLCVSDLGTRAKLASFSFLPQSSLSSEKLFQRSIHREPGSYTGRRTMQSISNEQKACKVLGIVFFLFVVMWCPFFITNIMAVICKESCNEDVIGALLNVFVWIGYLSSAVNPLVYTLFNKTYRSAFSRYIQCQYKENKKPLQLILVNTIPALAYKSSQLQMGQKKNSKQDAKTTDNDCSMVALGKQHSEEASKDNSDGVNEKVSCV
# In short: (§2)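 Part of an in vitro radioligand binding panel. Each target was tested against a potent standard radioligand for that site. The read-out was percent inhibition of specific binding, reported as an average value.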
# [3] = biological target: T2, Muscarinic acetylcholine receptor M4 (Homo sapiens) (UniProt P08173); experiment: Inhibition of radioligand binding to muscarinic M4 receptor at 10 uM; in short: as §2
# T2 sequence (whole entry): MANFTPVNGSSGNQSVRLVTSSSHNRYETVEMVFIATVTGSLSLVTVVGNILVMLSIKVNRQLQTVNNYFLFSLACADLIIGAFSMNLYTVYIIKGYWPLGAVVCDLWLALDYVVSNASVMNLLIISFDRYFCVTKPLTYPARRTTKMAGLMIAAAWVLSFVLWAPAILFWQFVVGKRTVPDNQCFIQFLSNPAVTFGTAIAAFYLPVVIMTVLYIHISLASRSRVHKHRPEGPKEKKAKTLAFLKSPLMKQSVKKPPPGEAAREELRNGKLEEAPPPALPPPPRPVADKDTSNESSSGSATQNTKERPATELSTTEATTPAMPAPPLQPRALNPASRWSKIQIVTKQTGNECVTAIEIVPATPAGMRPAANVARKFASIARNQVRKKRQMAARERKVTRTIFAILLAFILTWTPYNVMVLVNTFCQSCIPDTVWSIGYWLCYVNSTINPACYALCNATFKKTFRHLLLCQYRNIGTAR
# [4] = biological target: Mu-type opioid receptor (Homo sapiens) (UniProt P35372); experiment: Inhibition of radioligand binding to MOP receptor at 10 uM; in short: as §2
# Chain of Mu-type opioid receptor (Homo sapiens) (P35372 whole entry): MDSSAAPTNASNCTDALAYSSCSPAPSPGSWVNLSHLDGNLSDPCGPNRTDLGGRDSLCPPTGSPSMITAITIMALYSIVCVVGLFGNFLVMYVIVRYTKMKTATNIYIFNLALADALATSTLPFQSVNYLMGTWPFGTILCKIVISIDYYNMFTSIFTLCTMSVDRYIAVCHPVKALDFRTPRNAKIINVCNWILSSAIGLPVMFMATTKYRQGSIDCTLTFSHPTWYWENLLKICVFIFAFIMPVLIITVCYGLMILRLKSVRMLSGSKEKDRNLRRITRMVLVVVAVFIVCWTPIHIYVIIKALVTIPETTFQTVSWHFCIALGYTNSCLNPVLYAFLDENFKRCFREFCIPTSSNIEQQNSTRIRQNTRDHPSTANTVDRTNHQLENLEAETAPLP
# [5] = biological target: Delta-type opioid receptor (Homo sapiens) (UniProt P41143); experiment: Inhibition of radioligand binding to DOP receptor at 10 uM; in short: as §2
# Chain of Delta-type opioid receptor (Homo sapiens) (P41143 whole entry): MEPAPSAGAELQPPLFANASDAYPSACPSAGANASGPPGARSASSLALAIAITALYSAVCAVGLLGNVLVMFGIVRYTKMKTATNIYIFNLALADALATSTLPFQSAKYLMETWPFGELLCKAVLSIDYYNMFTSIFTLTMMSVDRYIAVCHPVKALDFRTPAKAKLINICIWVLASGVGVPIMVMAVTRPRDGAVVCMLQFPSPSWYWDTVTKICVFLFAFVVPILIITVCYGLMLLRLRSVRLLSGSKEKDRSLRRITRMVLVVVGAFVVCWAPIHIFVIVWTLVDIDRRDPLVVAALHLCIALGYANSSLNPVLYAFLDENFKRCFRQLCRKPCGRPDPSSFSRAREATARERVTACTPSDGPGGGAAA
# [6] = Inhibition of radioligand binding to N-methyl D-aspartate receptor phencyclidine binding site at 10 uM; in short: as §1
# [7] = biological target: T3, Muscarinic acetylcholine receptor M5 (Homo sapiens) (UniProt P08912); experiment: Inhibition of radioligand binding to muscarinic M5 receptor at 10 uM; in short: as §2
# T3 sequence (whole entry): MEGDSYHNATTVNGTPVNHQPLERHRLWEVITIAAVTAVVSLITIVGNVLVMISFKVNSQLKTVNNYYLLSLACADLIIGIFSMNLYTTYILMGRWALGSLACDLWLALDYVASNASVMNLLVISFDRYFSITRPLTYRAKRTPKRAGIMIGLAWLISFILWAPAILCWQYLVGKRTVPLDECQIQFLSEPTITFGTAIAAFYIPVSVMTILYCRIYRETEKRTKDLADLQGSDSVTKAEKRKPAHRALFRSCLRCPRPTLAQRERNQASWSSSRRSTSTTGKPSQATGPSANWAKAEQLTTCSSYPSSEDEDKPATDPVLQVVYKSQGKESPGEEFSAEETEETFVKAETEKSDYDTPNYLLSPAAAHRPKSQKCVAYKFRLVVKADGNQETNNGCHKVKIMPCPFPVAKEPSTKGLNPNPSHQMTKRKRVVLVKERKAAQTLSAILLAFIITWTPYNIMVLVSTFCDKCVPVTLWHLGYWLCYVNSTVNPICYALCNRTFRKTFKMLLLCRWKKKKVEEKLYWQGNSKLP
# [8] = biological target: Acetylcholinesterase (Homo sapiens) (UniProt P22303); experiment: Inhibition of AChE at 10 uM; in short: as §2
# Chain of Acetylcholinesterase (Homo sapiens) (P22303 whole entry): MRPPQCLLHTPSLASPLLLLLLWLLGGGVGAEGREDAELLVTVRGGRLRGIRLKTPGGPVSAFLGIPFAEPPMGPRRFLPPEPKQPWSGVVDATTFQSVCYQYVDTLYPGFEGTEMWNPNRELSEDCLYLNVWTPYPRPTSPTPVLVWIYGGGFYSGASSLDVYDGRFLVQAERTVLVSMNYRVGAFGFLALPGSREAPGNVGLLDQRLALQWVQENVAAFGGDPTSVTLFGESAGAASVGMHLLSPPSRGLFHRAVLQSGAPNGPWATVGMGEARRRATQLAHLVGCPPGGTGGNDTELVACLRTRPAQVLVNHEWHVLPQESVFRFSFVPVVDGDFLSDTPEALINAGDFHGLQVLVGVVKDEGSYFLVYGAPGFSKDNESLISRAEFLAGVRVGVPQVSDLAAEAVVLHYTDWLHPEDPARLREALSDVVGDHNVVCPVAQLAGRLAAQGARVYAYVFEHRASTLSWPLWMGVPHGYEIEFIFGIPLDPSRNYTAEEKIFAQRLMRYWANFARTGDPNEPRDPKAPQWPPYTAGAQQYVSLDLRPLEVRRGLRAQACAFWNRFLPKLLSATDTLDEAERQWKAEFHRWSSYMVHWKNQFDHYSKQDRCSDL
# Rattus norvegicus = species: Rattus norvegicus; experiment: Displacement of [3H]idazoxan from rat cerebral cortex imidazole receptor 2 at 10 uM in presence of 1 uM yohimbine; type: tissue-based
# [9] = Displacement of [3H]idazoxan from rat cerebral cortex imidazole receptor 2 in presence of 1 uM yohimbine; type: tissue-based
# [10] = Inhibition of radioligand binding to Sigma receptor at 10 uM
# Nischarin = Nischarin (Homo sapiens, UniProt Q9Y2I1); experiment: Inhibition of radioligand binding to imidazole receptor 1
# Chain of Nischarin (Q9Y2I1 whole entry): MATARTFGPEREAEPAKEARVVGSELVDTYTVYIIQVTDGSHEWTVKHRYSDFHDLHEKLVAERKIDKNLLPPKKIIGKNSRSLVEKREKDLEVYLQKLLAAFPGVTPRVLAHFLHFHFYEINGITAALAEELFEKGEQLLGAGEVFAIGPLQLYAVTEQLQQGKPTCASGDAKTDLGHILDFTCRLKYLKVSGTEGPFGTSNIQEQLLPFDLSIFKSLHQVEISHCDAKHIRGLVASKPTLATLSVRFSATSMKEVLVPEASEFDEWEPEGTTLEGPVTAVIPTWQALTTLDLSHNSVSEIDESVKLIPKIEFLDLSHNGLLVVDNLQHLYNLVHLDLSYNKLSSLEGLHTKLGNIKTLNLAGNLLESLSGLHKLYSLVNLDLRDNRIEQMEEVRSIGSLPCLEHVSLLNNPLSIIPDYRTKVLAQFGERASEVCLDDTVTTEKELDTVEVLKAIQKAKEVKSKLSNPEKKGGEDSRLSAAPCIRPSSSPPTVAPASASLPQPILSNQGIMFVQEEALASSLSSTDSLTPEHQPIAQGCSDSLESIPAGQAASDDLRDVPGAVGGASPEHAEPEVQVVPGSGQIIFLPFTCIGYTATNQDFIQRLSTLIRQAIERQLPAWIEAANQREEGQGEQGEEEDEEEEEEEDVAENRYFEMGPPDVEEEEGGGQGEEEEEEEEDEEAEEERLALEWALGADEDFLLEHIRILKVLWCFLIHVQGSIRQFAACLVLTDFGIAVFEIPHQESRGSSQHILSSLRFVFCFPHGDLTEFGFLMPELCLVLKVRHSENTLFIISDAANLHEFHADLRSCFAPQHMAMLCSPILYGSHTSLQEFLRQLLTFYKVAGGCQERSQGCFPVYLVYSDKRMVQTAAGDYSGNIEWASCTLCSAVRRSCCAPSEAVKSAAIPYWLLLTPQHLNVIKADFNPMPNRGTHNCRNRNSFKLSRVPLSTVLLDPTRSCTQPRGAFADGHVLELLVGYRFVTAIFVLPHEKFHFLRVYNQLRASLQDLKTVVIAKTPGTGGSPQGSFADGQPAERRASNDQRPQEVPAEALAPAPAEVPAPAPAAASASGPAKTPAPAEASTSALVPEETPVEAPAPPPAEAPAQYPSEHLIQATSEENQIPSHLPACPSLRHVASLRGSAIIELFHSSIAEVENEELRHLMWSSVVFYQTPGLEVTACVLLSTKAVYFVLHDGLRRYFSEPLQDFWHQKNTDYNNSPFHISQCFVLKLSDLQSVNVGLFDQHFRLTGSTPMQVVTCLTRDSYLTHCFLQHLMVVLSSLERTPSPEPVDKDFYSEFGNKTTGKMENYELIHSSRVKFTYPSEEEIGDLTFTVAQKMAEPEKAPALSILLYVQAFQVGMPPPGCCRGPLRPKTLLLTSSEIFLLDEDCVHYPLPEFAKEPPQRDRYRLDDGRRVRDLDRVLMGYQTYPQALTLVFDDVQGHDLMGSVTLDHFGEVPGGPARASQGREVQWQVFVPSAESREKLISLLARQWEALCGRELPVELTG
# Hippocampal neuron = experiment: Neuroprotective activity against Abeta-induced neuronal apoptosis in mouse hippocampal neurons assessed as reduction in total neuronal nuclei level at 30 uM pre-incubated for 4 hrs before Abeta challenge for 72 hrs by immunofluorescence microscopy; type: functional, tissue-based; conditions: Hippocampus
# In short: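 Primary mouse hippocampal neurons were exposed to Aβ (20 μM, 72 h) alone or with compound. Double immunofluorescence microscopy was then run for DNA fragmentation (TUNEL, green) and total neuronal nuclei (NeuN, red), with merged images. DNase-treated cells served as positive control.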
SMILES,inhibition at 10 µM [1] [%],inhibition [2] [%],inhibition [3] [%],inhibition [4] [%],inhibition [5] [%],inhibition [6],inhibition [7] [%],inhibition [8] [%],inhibition (Rattus norvegicus) [%],Ki [9] [µM],inhibition [10] [%],Ki (Nischarin) [µM],Activity (Hippocampal neuron)
CN(C)C(CN)c1ccccc1Cl (configuration not stated),< 20,< 20,< 20,< 20,< 20,inactive,< 20,< 20,43,14,< 20,5.2,Active
CN1CCNC(c2ccccc2)C1 (configuration not stated),< 20,< 20,< 20,< 20,< 20,inactive,< 20,< 20,41,18,< 20,–,Active
NCC12CCC3CC(CC3C1)C2 (configuration not stated),< 20,< 20,< 20,< 20,< 20,inactive,< 20,< 20,34,26,39,–,Active
